One experiment has as its system Leishmania major. The experiment can be described thus: Antileishmanial activity against Leishmania major promastigotes assessed as inhibition of [3H]thymidine uptake after 2 hrs by liquid scintillation counting. It is filed as functional, organism-based. In short, it runs like this: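 WHO reference vaccine strain promastigotes kept at 26 °C in RPMI 1640 with 25 mM HEPES, 4 mM L-glutamine, gentamicin, 10% heat-inactivated FCS. Compounds from DMSO stock diluted in medium, incubated with 1 × 10^7 promastigotes/mL for 2 h; [3H]thymidine then added, 18 h further incubation, harvest, scintillation counting of incorporated label.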

The test system of another experiment is PBMC. The experiment can be described thus: Inhibition of phytohemagglutininin A-stimulated human PBMC proliferation assessed as decrease in [14C]thymidine incorporation. It is filed as functional, cell-based.
The test system of another experiment is Plasmodium falciparum. The experiment can be described thus: Antimalarial activity after 24 hrs against chloroquine-sensitive Plasmodium falciparum 3D7 by [3H]phenylalanine uptake.
A short description of experiment [1]: Cytotoxicity against drug-sensitive human KB-3-1 cells after 48 hrs by MTS/PMS assay. To be noted: KB 3-1, 48 h. It is filed as functional, cell-based. In short, it runs like this: (§1)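 Mycoplasma-free KB-3-1 and vinblastine-selected KB-V1 (passages 5-15, no vinblastine pressure) in DMEM/10% FBS, 37 °C, 5% CO2. Seeded 4 × 10^3 (KB-3-1) or 7 × 10^3 (KB-V1) cells/well, 24 h preincubation, then 48 h with compounds (DMSO ≤0.25%). MTS/PMS read at 492 nm after ~50 min; six repeats per concentration, IC50 from ≥3 independent determinations on different passages.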

Experiment [2] is described as follows: Cytotoxicity against multidrug-resistant human KBV1 cells after 48 hrs by MTS/PMS assay. It is filed as functional, cell-based. As to conditions: KB-V1, 48 h. In short, it runs like this: as §1
A short description of experiment [3]: Resistance index, ratio of IC50 for multidrug-resistant human KBV1 cells to IC50 for drug-sensitive human KB-3-1 cells. The experiment is classed as functional.

The results in this text go back to ChEMBL document CHEMBL1156370, “Leishmanicidal, antiplasmodial, and cytotoxic activity of novel diterpenoid 1,2-quinones from Perovskia abrotanoides: new source of tanshinones” (J Nat Prod, 2001).

Structures are written as SMILES.

As to `C[C@H]1COC2=C1C(=O)C(=O)c1c2ccc2c1C(=O)CCC2(C)C`, the values for the IC50 with Leishmania major, with PBMC and with Plasmodium falciparum were 25.7 µM, 12.4 µM and 17.6 µM, respectively.
Consider `CC(C)C1=Cc2ccc3c(c2C(=O)C1=O)C(=O)CCC3(C)C`, for which the half-inhibitory concentration (IC50) (in general, the concentration that gives 50% inhibition) with Leishmania major was 17.9 µM; in experiment [1], 46.6 µM; in experiment [2], 47.8 µM; in the experiment on PBMC it was 44.6 µM; in the experiment with Plasmodium falciparum, 13 µM.
As to `C[C@@H]1[C@H](O)[C@@H](C)/C=C/C=C/C=C/C=C/C=C/C=C/C=C/[C@H](O[C@@H]2O[C@H](C)[C@@H](O)[C@H](N)[C@@H]2O)C[C@@H]2O[C@](O)(C[C@@H](O)C[C@@H](O)[C@H](O)CC[C@@H](O)C[C@@H](O)CC(=O)O[C@H]1C)C[C@H](O)[C@H]2C(=O)O` [AMPHOTERICIN B], the 50% inhibitory concentration (IC50) in the experiment with Leishmania major is 0.16 µM.
For the molecule `C[C@H]1COC2=C1C(=O)C(=O)c1c2ccc2c1[C@H](O)CCC2(C)C`, the IC50 in the experiment with Leishmania major came to 46.7 µM; in experiment [1] it was 5 µM; in experiment [2], 5.6 µM; in the experiment with PBMC, 16 µM; with Plasmodium falciparum, 26.9 µM.
As to `COC(=O)c1ccccc1-c1c2ccc(=N)cc-2oc2cc(N)ccc12.Cl` [RHODAMINE123], the results for the half-maximal inhibitory concentration (IC50) in experiment [1] and in experiment [2] were 1.6 µM and more than 500 µM, respectively. Also, the “Ratio IC50” value in experiment [3] is reported as 500.
Consider `CC[C@]1(O)C[C@@H]2CN(CCc3c([nH]c4ccccc34)[C@@](C(=O)OC)(c3cc4c(cc3OC)N(C)[C@H]3[C@@](O)(C(=O)OC)[C@H](OC(C)=O)[C@]5(CC)C=CCN6CC[C@]43[C@@H]65)C2)C1` [VINBLASTINE], for which the “Ratio IC50” value in experiment [3] is reported as 210.
As to `C[C@H]1COC2=C1C(=O)C(=O)c1c2ccc2c1CCCC2(C)C` [CRYPTOTANSHINONE], the 50% inhibitory concentration (IC50) in the experiment with Leishmania major was found to be 18.4 µM; in experiment [1] it was 6.9 µM; in experiment [2], 7.5 µM; in the experiment on PBMC, 37.4 µM; in the experiment with Plasmodium falciparum, 12.5 µM.
